biological target: Growth factor receptor-bound protein 2 (Homo sapiens, UniProt P62993); test: Inhibition of Growth factor receptor bound protein 2 binding by ELISA assay method
In short: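 Recombinant purified Grb2 SH2-GST fusion protein preincubated with serial inhibitor dilutions, then added to wells coated overnight with biotinylated Shc-derived phosphopeptide (20 ng/mL); blocking with 5% BSA in TBS, washes with 0.1% BSA/TBS. Bound protein detected with anti-GST antibody plus alkaline phosphatase-conjugated goat anti-mouse antibody, p-nitrophenyl phosphate colorimetric read-out. IC50 from serial dilutions, each concentration in triplicate.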

Growth factor receptor-bound protein 2, sequence (P62993 whole entry, the tested form may be a part): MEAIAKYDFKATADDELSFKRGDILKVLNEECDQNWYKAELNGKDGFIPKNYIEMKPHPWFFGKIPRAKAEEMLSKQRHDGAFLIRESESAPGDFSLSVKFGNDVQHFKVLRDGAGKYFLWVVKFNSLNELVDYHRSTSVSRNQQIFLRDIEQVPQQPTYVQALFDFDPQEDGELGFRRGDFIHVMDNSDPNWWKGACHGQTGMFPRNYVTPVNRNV

Compound | IC50
CC(=O)N[C@@H](Cc1ccc(C(F)(C(=O)O)C(=O)O)cc1)C(=O)NC1(C(=O)N[C@@H](CC(N)=O)C(=O)NCCCc2cccc3ccccc23)CCCCC1 | 680 nM
CC(=O)N[C@@H](Cc1ccc(OC(C(=O)O)C(=O)O)cc1)C(=O)NC1(C(=O)N[C@@H](CC(N)=O)C(=O)NCCCc2cccc3ccccc23)CCCCC1 | 2750 nM
CC(=O)N[C@@H](Cc1ccc(C(C(=O)O)C(=O)O)cc1)C(=O)NC1(C(=O)N[C@@H](CC(N)=O)C(=O)NCCCn2ccc3cc(C)ccc32)CCCCC1 | 12 nM
CC(=O)N[C@@H](Cc1ccc(CP(=O)(O)O)cc1)C(=O)NC1(C(=O)N[C@@H](CC(N)=O)C(=O)NCCCc2cccc3ccccc23)CCCCC1 | 20 nM
CC(=O)N[C@@H](Cc1ccc(OCC(=O)O)cc1)C(=O)NC1(C(=O)N[C@@H](CC(N)=O)C(=O)NCCCc2cccc3ccccc23)CCCCC1 | 68000 nM
NC(=O)C[C@H](NC(=O)C1(NC(=O)[C@H](Cc2ccc(C(C(=O)O)C(=O)O)cc2)NC(=O)C(=O)O)CCCCC1)C(=O)NCCCc1cccc2ccccc12 | 70 nM
Cc1ccc2c(ccn2CCCNC(=O)[C@H](CC(N)=O)NC(=O)C2(NC(=O)[C@H](Cc3ccc(CP(=O)(O)O)cc3)NC(=O)C(=O)O)CCCCC2)c1 | 2 nM
NC(=O)C[C@H](NC(=O)C1(NC(=O)[C@H](Cc2ccc(CC(=O)O)cc2)NC(=O)C(=O)O)CCCCC1)C(=O)NCCCc1cccc2ccccc12 | 1000 nM
CC(=O)N[C@@H](Cc1ccc(CP(=O)(O)O)cc1)C(=O)NC1(C(=O)N[C@@H](CC(N)=O)C(=O)NCCCn2ccc3cc(C)ccc32)CCCCC1 | 4 nM
NC(=O)C[C@H](NC(=O)C1(NC(=O)[C@H](Cc2ccc(OCC(=O)O)cc2)NC(=O)C(=O)O)CCCCC1)C(=O)NCCCc1cccc2ccccc12 | 19000 nM
NC(=O)C[C@H](NC(=O)C1(NC(=O)[C@H](Cc2ccc(C(F)(C(=O)O)C(=O)O)cc2)NC(=O)C(=O)O)CCCCC1)C(=O)NCCCc1cccc2ccccc12 | 170 nM
NC(=O)C[C@H](NC(=O)C1(NC(=O)[C@H](Cc2ccc(CP(=O)(O)O)cc2)NC(=O)C(=O)O)CCCCC1)C(=O)NCCCc1cccc2ccccc12 | 50 nM
CC(=O)N[C@@H](Cc1ccc(CC(=O)O)cc1)C(=O)NC1(C(=O)N[C@@H](CC(N)=O)C(=O)NCCCc2cccc3ccccc23)CCCCC1 | 6400 nM
Cc1ccc2c(ccn2CCCNC(=O)[C@H](CC(N)=O)NC(=O)C2(NC(=O)[C@H](Cc3ccc(C(C(=O)O)C(=O)O)cc3)NC(=O)C(=O)O)CCCCC2)c1 | 8 nM
NC(=O)C[C@H](NC(=O)C1(NC(=O)[C@H](Cc2ccc(OC(C(=O)O)C(=O)O)cc2)NC(=O)C(=O)O)CCCCC1)C(=O)NCCCc1cccc2ccccc12 | 1100 nM
CC(=O)N[C@@H](Cc1ccc(C(C(=O)O)C(=O)O)cc1)C(=O)NC1(C(=O)N[C@@H](CC(N)=O)C(=O)NCCCc2cccc3ccccc23)CCCCC1 | 160 nM

From ChEMBL document CHEMBL1132965, “Inhibition of Grb2 SH2 domain binding by non-phosphate-containing ligands. 2. 4-(2-Malonyl)phenylalanine as a potent phosphotyrosyl mimetic” (J Med Chem, 2000)
